Results gathered from unrelated publications.
Compare with care: the assays were run in different laboratories.
Sample: plasma

For `O=C1CCC(N2Cc3cc(C4CCN(Cc5ccccc5)CC4)ccc3C2=O)C(=O)N1` (centres unmarked), the half-life was 4.29 h (male Sprague-Dawley rat; intravenous; 1 mg/kg).
With `CCOCC(=O)N1CCC[C@H](C(=O)NCc2nc(-c3ccc(C)nc3)cs2)C1` the half-life was 1.9 h (male Sprague-Dawley rat; oral; 3 mg/kg).
`CCCCCCCCCC(=O)N[C@@H](Cc1c[nH]c2ccccc12)C(=O)N[C@H](CC(N)=O)C(=O)N[C@@H](CC(=O)O)C(=O)N[C@@H]1C(=O)NCC(=O)N[C@@H](CCCN)C(=O)N[C@@H](CC(=O)O)C(=O)N[C@H](C)C(=O)N[C@@H](CC(=O)O)C(=O)NCC(=O)N[C@H](CO)C(=O)N[C@@H]([C@H](C)CC(=O)O)C(=O)N[C@@H](CC(=O)c2ccccc2N)C(=O)O[C@@H]1C` has a half-life of 2.6 h (male Wistar rat; subcutaneous; 125 mg/kg; single dose).
For `Cc1cc(S(=O)(=O)NC2CC(N3CCN(CC4CCN(c5ccc(NC6CCC(=O)NC6=O)cc5C)CC4)CC3)C2)ccc1Nc1ncc(C(F)(F)F)c(N2CCC[C@](C)(O)C2)n1` (some centres unmarked), the half-life was 5.3 h (rat; intravenous; 2 mg/kg).
With `CNC(=O)c1cc(Oc2ccc(NC(=O)Nc3ccc(Cl)c(C(F)(F)F)c3)cc2)ccn1` the half-life was 13.8 h (male Sprague-Dawley rat; oral; 100 mg/kg; single dose).
`COc1ccc(-c2coc3cc(O)cc(O)c3c2=O)cc1` gave a half-life of 0.19 h (rat; intravenous; 2 mg/kg).
With `NCCOCC(=O)N1CCC[C@H](C(=O)NCc2nc(-c3ccc(C(F)(F)F)cc3)cs2)C1` the half-life was 4.4 h (male Sprague-Dawley rat; intravenous; 1 mg/kg).
With `C[C@]1(O)CCCN(c2nc(Nc3ccc(S(=O)(=O)N[C@H]4CC[C@H](CN5CCN(c6ccc(C7CCC(=O)NC7=O)c(F)c6)CC5)CC4)cc3F)ncc2C(F)(F)F)C1` (some centres unmarked) the half-life was 6 h (rat; intravenous; 2 mg/kg).
The half-life of `[2H]c1cc(C)c(NC(=O)c2cnc(Nc3cc(N4CCC(O)CC4)nc(C)n3)s2)c(Cl)c1` is reported as 1.9 h (male Sprague-Dawley rat; intravenous; 1 mg/kg).
`CCN(CC)Cc1ccc2cc(COC(=O)Nc3ccc(C(=O)NO)cc3)ccc2c1` gave a half-life of 19.7 h (male Sprague-Dawley rat; oral; 10 mg/kg).
`Cc1cc(S(=O)(=O)NC2CC(N3CCN(CC4CCN(c5ccc6c(c5F)n(C)c(=O)n6C5CCC(=O)NC5=O)CC4)CC3)C2)ccc1Nc1ncc(C(F)(F)F)c(N2CCCC(C)(O)C2)n1` (centres unmarked) has a half-life of 7.2 h (rat; intravenous; 2 mg/kg).
The half-life of `Cc1nc(Nc2ncc(C(=O)Nc3c(C)cccc3Cl)s2)cc(N2CC[C@@H](N)C2)n1` is reported as 2.8 h (male Sprague-Dawley rat; intravenous; 1 mg/kg).
The half-life of `Cc1cc(S(=O)(=O)NC2CC(N3CCN(CC4CCN(c5cccc6c5n(C)c(=O)n6C5CCC(=O)NC5=O)CC4)C4(CC4)C3)C2)ccc1Nc1ncc(C(F)(F)F)c(N2CCC[C@](C)(O)C2)n1` (some centres unmarked) is reported as 3.5 h (rat; intravenous; 2 mg/kg).
With `COc1cc(C2C3=C(COC3=O)N(CCO)c3cc4c(cc32)CCC4)cc(OC)c1OC` (centres unmarked) the half-life was 8.61 h (female Sprague-Dawley rat; intraperitoneal; 50 mg/kg).
For `COc1nc(-c2cccc(-c3ccccc3)c2C)ccc1CNCCNC(=O)CCCCCCCCCCC(=O)N1CCN(CCNC(=O)c2cc3c(=O)n4cccc(C)c4nc3n(CCc3cccs3)c2=N)CC1`, the half-life was 5.8 h (male Sprague-Dawley rat; intravenous; 2 mg/kg).
`CCONC(=O)N1CCC[C@H](C(=O)NCc2nc(-c3ccc(C#N)cc3)cs2)C1` gave a half-life of 2.2 h (male Sprague-Dawley rat; intravenous; 1 mg/kg).
The half-life of `CC[C@H](C)[C@H](NC(=O)[C@@H]1CCCN1C(=O)CNC(=O)[C@H](Cc1ccccc1)NC(=O)[C@H](CC(N)=O)NC(=O)[C@H](CC(N)=O)NC(=O)[C@H](CO)NC(=O)[C@H](CO)NC(=O)[C@H](Cc1c[nH]cn1)NC(=O)[C@H](CCCNC(=N)N)NC(=O)[C@H](CC(C)C)NC(=O)[C@H](Cc1ccccc1)NC(=O)[C@H](CCC(=O)O)NC(=O)[C@H](C)NC(=O)[C@H](CC(C)C)NC(=O)[C@H](CCCNC(=N)N)NC(=O)[C@H](CCC(N)=O)NC(=O)[C@@H](NC(=O)[C@H](C)NC(=O)[C@@H]1CSSC[C@H](NC(=O)[C@H](CCCCN)NC(=O)CC[C@H](NC(=O)CCCCCCCCCCCCCCCCCCC(=O)O)C(=O)O)C(=O)N[C@@H](CC(N)=O)C(=O)N[C@@H]([C@@H](C)O)C(=O)N[C@@H](C)C(=O)N[C@@H]([C@@H](C)O)C(=O)N1)[C@@H](C)O)C(=O)N[C@@H](CC(C)C)C(=O)N1CCC[C@H]1C(=O)N1CCC[C@H]1C(=O)N[C@H](C(=O)N[C@@H](CC(N)=O)C(=O)N[C@H](C(=O)NCC(=O)N[C@@H](CO)C(=O)N[C@@H](CC(N)=O)C(=O)N[C@H](C(=O)N1CCC[C@H]1C(N)=O)[C@@H](C)O)C(C)C)[C@@H](C)O` is reported as 26.8 h (male Sprague-Dawley rat; subcutaneous; 30 nmol/kg; single dose).
`CC(=O)c1c(C)c2cnc(Nc3ccc(N4CCNCC4)cn3)nc2n(C2CCCC2)c1=O` gave a half-life of 2.1 h (male Sprague-Dawley rat; intravenous; 5 mg/kg).
`Cc1cc(S(=O)(=O)N[C@H]2CC[C@H](N3CCN(CC4CCN(c5cccc6c5n(C)c(=O)n6C5CCC(=O)NC5=O)CC4)CC3)CC2)ccc1Nc1ncc(C(F)(F)F)c(N2CCC[C@](C)(O)C2)n1` (some centres unmarked) has a half-life of 4.3 h (rat; intravenous; 2 mg/kg).
With `C1=C/COCc2cc(ccc2OCCN2CCCC2)Nc2nccc(n2)-c2cccc(c2)COC/1` the half-life was 12.1 h (male Sprague-Dawley rat; oral; 36 mg/kg).
`CNS(=O)(=O)c1ccc(Nc2ncc3cc(Cl)c(=O)n(C4CCCC4)c3n2)c(C)c1` has a half-life of 1.2 h (rat; intravenous; 2 mg/kg).
`CC(C)(N)COCC(=O)N1CCC[C@H](C(=O)NCc2nc(-c3ccc(C(F)(F)F)cc3)cs2)C1` has a half-life of 7.2 h (male Sprague-Dawley rat; intravenous; 1 mg/kg).
`Cc1cc(S(=O)(=O)NC2CC(N3CCN(CC4CCN(c5cccc6c5n(C)c(=O)n6C5CCC(=O)NC5=O)CC4)CC3)C2)ccc1Nc1ncc(C(F)(F)F)c(N2CCC[C@](C)(O)C2)n1` (some centres unmarked) gave a half-life of 5.1 h (rat; intravenous; 2 mg/kg).
The half-life of `CONC(=O)c1cccc2c1cc(C)n2-c1nc2c(c(NCc3ccccc3)n1)CCCN2` is reported as 3.13 h (male Sprague-Dawley rat; intravenous; 1 mg/kg; single dose).
`COc1cc(-c2cc(C(C)=O)n3ccccc23)c(OC)cc1Cn1ccnc1` gave a half-life of 0.72 h (male Sprague-Dawley rat; oral; 5 mg/kg).
With `CCCCC(=O)Nc1ccc(-c2ccc3ncn(CCC)c(=O)c3c2)cn1` the half-life was 1.09 h (male rat; oral; 10 mg/kg).
With `COCC(=O)N1CCC[C@H](C(=O)NCc2nc(-c3ccccc3)cs2)C1` the half-life was 6 h (male Sprague-Dawley rat; intravenous; 1 mg/kg).
`C[C@H]1Oc2cc(cnc2N)-c2c(nn(C)c2C#N)CN(C)C(=O)c2ccc(F)cc21` gave a half-life of 8.82 h (male Sprague-Dawley rat; oral; 10 mg/kg; single dose).
For `CCOCC(=O)N1CCC[C@H](C(=O)NCc2nc(-c3ccc(C#N)nc3)cs2)C1`, the half-life was 1.6 h (male Sprague-Dawley rat; oral; 3 mg/kg).
`C=CC(=O)N1CCC([C@@H]2CCNc3c(C(N)=O)c(-c4ccc(Oc5ccccc5)cc4)nn32)CC1` has a half-life of 2.24 h (Sprague-Dawley rat; oral; 16 mg/kg).
With `COCC(=O)N1CCC[C@H](C(=O)NCc2nc(-c3ccc(C#N)cc3)cs2)C1` the half-life was 2.4 h (male Sprague-Dawley rat; oral; 3 mg/kg).
`Cc1cc(S(=O)(=O)N[C@H]2CC[C@H](CN3CCN(c4ccc(C5CCC(=O)NC5=O)c(Cl)c4)CC3)CC2)ccc1Nc1ncc(C(F)(F)F)c(N2CCC[C@](C)(O)C2)n1` (some centres unmarked) has a half-life of 2.9 h (rat; intravenous; 2 mg/kg).
